Data set [1] has as its target T1, Alpha-1D adrenergic receptor (Homo sapiens, UniProt P25100).
T1 sequence (P25100 whole entry): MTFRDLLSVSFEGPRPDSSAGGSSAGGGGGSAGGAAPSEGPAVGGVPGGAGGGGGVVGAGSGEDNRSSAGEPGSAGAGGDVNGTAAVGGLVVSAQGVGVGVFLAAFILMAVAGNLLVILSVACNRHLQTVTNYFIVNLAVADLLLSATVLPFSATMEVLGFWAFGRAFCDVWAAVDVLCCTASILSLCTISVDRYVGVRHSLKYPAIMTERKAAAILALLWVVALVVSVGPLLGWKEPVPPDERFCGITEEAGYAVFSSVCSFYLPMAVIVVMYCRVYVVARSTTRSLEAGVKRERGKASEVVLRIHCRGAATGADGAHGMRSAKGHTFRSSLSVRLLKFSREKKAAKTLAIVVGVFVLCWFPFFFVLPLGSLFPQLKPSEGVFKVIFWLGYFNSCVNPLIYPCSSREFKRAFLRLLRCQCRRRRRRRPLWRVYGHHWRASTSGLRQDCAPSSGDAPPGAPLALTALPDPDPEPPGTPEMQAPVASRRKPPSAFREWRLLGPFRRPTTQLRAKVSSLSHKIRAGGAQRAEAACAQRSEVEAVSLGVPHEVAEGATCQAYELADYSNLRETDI
In words: Displacement of 7-methoxy-[3H]-prazosin from human alpha1D adrenergic receptor expressed in CHO-K1 cell membranes incubated for 60 mins by liquid scintillation counting analysis. The gist of the method:
(§1)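 CHO-K1 stable-line membranes (10 µg protein), 2.5 nmol/L ligand, Tris-HCl pH 7.5 with MgCl2, EDTA and 0.5% BSA, 12 compound concentrations, room temperature. Filtered and counted; nonspecific binding with 10 µmol/L phentolamine. IC50 by logistic regression, converted to Ki by Cheng-Prusoff with Kd 0.93 (α1A), 0.35 (α1B), 0.26 (α1D) nmol/L. Triplicate mean, 95% CI.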

Data set [2] has as its target T2, Alpha-1A adrenergic receptor (Homo sapiens, UniProt P35348).
T2 sequence (P35348 whole entry): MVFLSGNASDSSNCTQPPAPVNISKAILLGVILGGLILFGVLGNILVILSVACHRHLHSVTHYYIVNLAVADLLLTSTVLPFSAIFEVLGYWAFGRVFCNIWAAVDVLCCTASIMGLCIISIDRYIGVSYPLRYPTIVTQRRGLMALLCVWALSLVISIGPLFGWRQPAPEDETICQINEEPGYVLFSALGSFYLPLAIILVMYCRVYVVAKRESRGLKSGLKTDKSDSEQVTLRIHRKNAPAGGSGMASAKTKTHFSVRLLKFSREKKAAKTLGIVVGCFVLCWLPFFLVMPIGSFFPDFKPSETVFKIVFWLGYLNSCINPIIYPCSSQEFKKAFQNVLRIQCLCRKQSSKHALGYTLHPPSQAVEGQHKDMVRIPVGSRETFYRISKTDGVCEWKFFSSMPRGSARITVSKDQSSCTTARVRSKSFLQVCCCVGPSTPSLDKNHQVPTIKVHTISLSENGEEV
The data set can be described thus: Displacement of 7-methoxy-[3H]-prazosin from human alpha1A adrenergic receptor expressed in CHO-K1 cell membranes incubated for 60 mins by liquid scintillation counting analysis. The gist of the method: as §1

In data set [3] the target is T3, Alpha-1B adrenergic receptor (Homo sapiens, UniProt P35368).
T3 sequence (P35368 whole entry): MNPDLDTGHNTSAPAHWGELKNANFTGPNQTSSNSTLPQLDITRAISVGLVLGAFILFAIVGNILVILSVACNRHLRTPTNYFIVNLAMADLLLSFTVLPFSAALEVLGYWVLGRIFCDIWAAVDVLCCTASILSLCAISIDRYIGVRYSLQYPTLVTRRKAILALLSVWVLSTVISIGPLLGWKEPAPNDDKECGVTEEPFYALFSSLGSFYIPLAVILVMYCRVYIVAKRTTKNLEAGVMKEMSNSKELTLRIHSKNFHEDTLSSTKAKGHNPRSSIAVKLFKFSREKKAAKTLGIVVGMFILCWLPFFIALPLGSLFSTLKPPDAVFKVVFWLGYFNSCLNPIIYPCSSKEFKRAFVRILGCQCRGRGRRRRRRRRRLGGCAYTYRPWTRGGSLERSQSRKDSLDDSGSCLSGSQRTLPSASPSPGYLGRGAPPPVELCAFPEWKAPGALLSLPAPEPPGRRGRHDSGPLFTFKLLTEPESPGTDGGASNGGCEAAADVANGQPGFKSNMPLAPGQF
In words: Displacement of 7-methoxy-[3H]-prazosin from human alpha1B adrenergic receptor expressed in CHO-K1 cell membranes incubated for 60 mins by liquid scintillation counting analysis. A digest of the protocol: as §1

The target in data set [4] is T4, 5-hydroxytryptamine receptor 1A (Homo sapiens, UniProt P08908).
T4 sequence (P08908 whole entry): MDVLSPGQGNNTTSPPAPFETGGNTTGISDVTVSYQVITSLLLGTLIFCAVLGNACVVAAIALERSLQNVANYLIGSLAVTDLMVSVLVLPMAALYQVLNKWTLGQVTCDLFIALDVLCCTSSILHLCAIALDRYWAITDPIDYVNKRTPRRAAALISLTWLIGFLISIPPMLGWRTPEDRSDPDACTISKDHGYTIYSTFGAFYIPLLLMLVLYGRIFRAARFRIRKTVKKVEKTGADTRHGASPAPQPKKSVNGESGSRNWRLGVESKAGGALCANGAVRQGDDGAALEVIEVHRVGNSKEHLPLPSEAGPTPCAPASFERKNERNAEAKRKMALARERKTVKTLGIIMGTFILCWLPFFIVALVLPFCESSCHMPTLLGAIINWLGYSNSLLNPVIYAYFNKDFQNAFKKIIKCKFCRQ
In words: Inhibition of 5-HT 1A receptor (unknown origin).

In data set [5] the target is Voltage-gated inwardly rectifying potassium channel KCNH2 (Homo sapiens, UniProt Q12809). In words: Inhibition of human ERG channel expressed in CHO cells assessed as peak tail current at 10 uM incubated for 5 mins by patch-clamp assay. The note with it: cho, 5 min, 10 µM. The class given is cell-based. The gist of the method:
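CHO cells stably expressing hERG, grown at 32 °C, 5% CO2 in Ham's F-12 with 10% FBS and 500 µg/mL Geneticin. Population patch clamp with PBS (Ca/Mg) outside, KCl/MgCl2/EGTA/HEPES pH 7.3 inside, amphotericin B perforation. Holding −80 mV, step to 40 mV 2 s, then −50 mV 2 s. Peak tail current taken before and after 5 min compound exposure, inhibition = 100 − post/pre×100, n = 3 or 4.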
Background: In patch-clamp work, channel activity is measured electrically.

Data set [6] addresses CYP3A4 (Homo sapiens, UniProt P08684). The data set can be described thus: Reversible inhibition of CYP3A4 in human liver microsomes at 10 uM using midazolam as substrate incubated for 10 mins by LC/MS/MS analysis. The note with it: probe midazolam. The class given is ADME. The gist of the method: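 Midazolam incubated with 0.1 mg/mL microsomes and test compound at 37 °C. Stopped with acetonitrile/water and centrifuged. 1'-Hydroxymidazolam peak measured in the supernatant.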
(Liver microsomes are a subcellular fraction often used to study metabolism.)

Data set [7] is described as follows: Clearance in human liver microsomes at 1 uM after 15 to 30 mins by LC/MS/MS analysis. The class given is ADME. The note with it: read-out: CLH. A digest of the protocol: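 Incubated with 0.2 mg/mL microsomal protein in 50 mM potassium phosphate, pH 7.4. Reaction started with an NADPH-generating system (MgCl2, glucose-6-phosphate, β-NADP+, G6P dehydrogenase). Stopped with acetonitrile at 15 and 30 min, then analysed for remaining compound. Metabolic velocity taken as the slope of the concentration-time plot.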

Data set [8] is described as follows: Permeability of compound at pH 7.4 by PAMPA. The format is ADME. The note with it: read-out: permeability.

Where only a bound is given, the exact number is not on record here.

The results in this text go back to ChEMBL document CHEMBL3797060, “Discovery of 5-Chloro-1-(5-chloro-2-(methylsulfonyl)benzyl)-2-imino-1,2-dihydropyridine-3-carboxamide (TAK-259) as a Novel, Selective, and Orally Active α1D Adrenoceptor Antagonist with Antiurinary Frequency Effects: Reducing Human Ether-a-go-go-Related Gene (hERG) Liabilities” (J Med Chem, 2016).

Sequence of Voltage-gated inwardly rectifying potassium channel KCNH2 (Q12809 whole entry): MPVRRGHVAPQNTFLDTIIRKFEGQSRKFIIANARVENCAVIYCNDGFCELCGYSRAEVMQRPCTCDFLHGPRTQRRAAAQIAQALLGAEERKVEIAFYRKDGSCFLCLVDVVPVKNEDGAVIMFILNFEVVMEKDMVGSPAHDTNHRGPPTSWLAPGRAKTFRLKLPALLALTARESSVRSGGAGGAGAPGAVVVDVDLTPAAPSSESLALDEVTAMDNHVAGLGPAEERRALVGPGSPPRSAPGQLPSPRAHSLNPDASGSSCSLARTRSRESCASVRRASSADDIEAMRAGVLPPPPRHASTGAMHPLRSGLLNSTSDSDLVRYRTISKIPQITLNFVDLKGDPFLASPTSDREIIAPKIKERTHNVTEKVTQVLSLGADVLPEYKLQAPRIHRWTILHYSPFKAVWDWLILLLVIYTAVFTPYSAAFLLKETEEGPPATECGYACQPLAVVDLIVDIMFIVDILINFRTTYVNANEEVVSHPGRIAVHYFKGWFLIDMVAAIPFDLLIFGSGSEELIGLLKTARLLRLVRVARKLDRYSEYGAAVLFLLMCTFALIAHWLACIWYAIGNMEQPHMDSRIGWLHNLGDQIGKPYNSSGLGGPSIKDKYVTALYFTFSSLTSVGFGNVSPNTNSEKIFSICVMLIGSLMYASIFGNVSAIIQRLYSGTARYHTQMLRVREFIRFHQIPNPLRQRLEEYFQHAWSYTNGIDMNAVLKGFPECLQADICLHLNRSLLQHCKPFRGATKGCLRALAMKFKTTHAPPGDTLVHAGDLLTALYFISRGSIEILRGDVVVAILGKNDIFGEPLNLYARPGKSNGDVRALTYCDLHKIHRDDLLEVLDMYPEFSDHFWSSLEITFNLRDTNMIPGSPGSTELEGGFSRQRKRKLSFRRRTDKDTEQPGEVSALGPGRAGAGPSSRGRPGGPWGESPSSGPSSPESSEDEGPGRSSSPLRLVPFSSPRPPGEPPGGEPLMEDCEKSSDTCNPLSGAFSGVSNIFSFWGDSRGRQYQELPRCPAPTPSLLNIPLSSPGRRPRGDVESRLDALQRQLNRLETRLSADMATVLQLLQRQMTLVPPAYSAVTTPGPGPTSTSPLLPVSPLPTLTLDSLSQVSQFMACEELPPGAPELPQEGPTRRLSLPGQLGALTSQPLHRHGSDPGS
Sequence of CYP3A4 (P08684 whole entry): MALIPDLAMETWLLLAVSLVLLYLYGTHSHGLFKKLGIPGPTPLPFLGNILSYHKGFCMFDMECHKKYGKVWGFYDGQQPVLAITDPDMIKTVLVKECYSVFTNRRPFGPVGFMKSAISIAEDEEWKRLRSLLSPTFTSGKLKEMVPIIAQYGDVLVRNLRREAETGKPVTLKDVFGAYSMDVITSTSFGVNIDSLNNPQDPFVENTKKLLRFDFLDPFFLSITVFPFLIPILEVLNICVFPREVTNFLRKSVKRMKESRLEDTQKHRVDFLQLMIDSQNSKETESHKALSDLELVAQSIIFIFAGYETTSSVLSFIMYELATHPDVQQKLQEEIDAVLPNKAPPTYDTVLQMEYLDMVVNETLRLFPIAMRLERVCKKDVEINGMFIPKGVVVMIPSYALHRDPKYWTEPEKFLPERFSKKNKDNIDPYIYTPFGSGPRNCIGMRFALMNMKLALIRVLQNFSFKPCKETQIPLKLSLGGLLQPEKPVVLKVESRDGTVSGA

For `N=c1c(C(N)=O)cc(Cl)cn1Cc1ccccc1`, the Ki in data set [1] was 30 nM; in data set [2], more than 2700 nM; in data set [3], more than 1200 nM. In data set [4], this compound showed an IC50 of more than 1000 nM.
Turning to `Cl.N=c1c(C(N)=O)cc(Cl)cn1Cc1cccc(Cl)c1`, in data set [5], the “inhibition (INH)” value was 47%. For the same compound, in data set [6], the inhibition at 10 min, 10 µM was -1.6%. Moreover, the microsomal CLint at 1 µM in data set [7] came out at 3 µL/min/mg. Besides, the Papp in data set [8] worked out at 11.6 ×10⁻⁶ cm/s.

Broadly, the Ki is a dissociation constant, usually derived from enzyme kinetics or from competition with a known ligand. Low readings indicate tighter binding, high ones weaker binding. One may read the IC50 as the concentration that gives 50% inhibition. A lower IC50 goes with inhibition by little substance. As usually defined, the inhibition is the change of the read-out against control, counted positive when it falls.
